Screens from PubChem BioAssay.
SR-BI uptake up: SR-BI HDL lipid transfer activation | CHO ldlA[mSR-BI] cells, DiI-HDL uptake fluorescence, 3 h; 100 = double the neutral-control signal | activation, % at 12.5 µM | 0.096% of 320,000 active | AID 504775;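 active means mean replicate activation of at least 60% and every replicate at or above 60%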;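 further: 0% = median plate neutral-control signal and 100% = twice that signal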
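Assay system: LDL receptor-deficient CHO ldlA cells overexpressing murine SR-BI / Medium: BSA-supplemented, HEPES-buffered Ham's F12, pH 7.4 / Probe or stimulus: DiI-labelled HDL at 10 µg/mL final / Timing: compound with DiI-HDL co-incubation, 3 h at 37 °C / Technique: bottom-read cell fluorescence after medium removal, ex 550/em 595 nm / Measure: HDL uptake via cellular fluorescence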
DNA FID counter: fluorescent intercalator displacement, NS3 helicase counter-screen; DNA fluorescent intercalator displacement, fluorescence; inhibition, % at 7.9 µM; 0.17% of 290,000 active; AID 1845; in the data active means inhibition above about 37%;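 further: 0% = vehicle and 100% = reference compound; higher means more ethidium bromide displaced from hairpin DNA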
SR-BI HDL uptake: mouse SR-BI HDL lipid transfer inhibition; Q61009; ldlA[mSR-BI] CHO cells, DiI-HDL uptake fluorescence, 3 h; inhibition, % at 12.5 µM; 0.96% of 320,000 active; AID 488896;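 active means mean replicate inhibition of at least 70% and a set share of replicates each scoring 70 or more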;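 further: 0% = median of neutral control wells and 100% = median of positive control wells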
Target sequence (Q61009 whole entry, looked up): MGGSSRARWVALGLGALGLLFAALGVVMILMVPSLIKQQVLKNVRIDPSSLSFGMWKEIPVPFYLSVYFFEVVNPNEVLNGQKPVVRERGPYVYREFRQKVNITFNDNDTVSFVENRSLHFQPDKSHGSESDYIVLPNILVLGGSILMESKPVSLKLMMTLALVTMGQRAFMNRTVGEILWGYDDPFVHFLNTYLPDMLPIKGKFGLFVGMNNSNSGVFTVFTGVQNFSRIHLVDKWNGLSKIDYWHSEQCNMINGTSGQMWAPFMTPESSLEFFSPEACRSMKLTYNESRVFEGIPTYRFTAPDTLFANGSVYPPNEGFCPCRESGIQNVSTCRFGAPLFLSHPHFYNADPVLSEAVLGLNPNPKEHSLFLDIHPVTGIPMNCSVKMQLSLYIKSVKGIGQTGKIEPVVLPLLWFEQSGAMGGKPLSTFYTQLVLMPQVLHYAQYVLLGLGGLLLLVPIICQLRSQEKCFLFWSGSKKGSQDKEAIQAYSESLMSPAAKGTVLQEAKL
TMEM16A inh: blocks the mouse calcium-activated chloride channel TMEM16A; 1.2% of 310,000 active; HEK293 TMEM16A/YFP iodide influx fluorescence, ionomycin; normalized B-score (activity score, 25-100; higher = stronger inhibition) at 10 µM;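 active means ratio plate-corrected score three or more library SD toward inhibition, starting fluorescence score within five deviations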;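 further: score derived from kinetic fluorescence span divided by baseline fluorescence per well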
ANO1 activ: mouse TMEM16A channel activation, primary screen. Q8BHY3. HEK293 TMEM16A/YFP-H148Q/I152L, iodide quench fluorescence; active compounds read low. B-score at 10 µM. 0.3% of 340,000 active;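 active means fluorescence-ratio B-score plate-corrected deviation score at least 3 library SD below zero, with starting fluorescence score within 5 deviations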;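 further: channel opened by trigger with iodide after compound preincubation; score built on the fluorescence ratio of max minus min over baseline; more negative score means more quench and so TMEM16A activation or potentiation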
Kir21 block: inhibitors of mouse Kir2.1 inward-rectifier potassium channel; P35561; HEK293-Kir2.1, FluxOR thallium flux fluorescence; active compounds read low; B-score at 10 µM; 0.85% of 310,000 active;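 active means fluorescence ratio B-score at or below minus 3 SD of library scores, with starting-brightness B-score within 2 SD, cut at about -4.2 in these data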;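 further: channel flux triggered by added potassium and thallium sulfate stimulus; B-score of peak minus minimum fluorescence over baseline after thallium stimulus; more negative B-score means stronger Kir2.1 block with less thallium influx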
* = called active by the depositor; i = inactive; ? = inconclusive; . = no result given. Sampled rows, rich in hits. Any-hit rate of the full collection: about 3%.

SMILES	SR-BI uptake up	DNA FID counter	SR-BI HDL uptake	TMEM16A inh	ANO1 activ	Kir21 block
CC1([N+](=O)[O-])COP(=O)(Nc2cccc(F)c2)OC1 (configuration not stated)	20.8	.	-20.8	.	i	.
COc1ccc(-[n+]2c(-c3ccccc3)cc(-c3ccccc3)cc2-c2ccccc2)cc1	.	.	.	100*	.	-7.51*
CC1=C[C@@H]2c3cccc4[nH]cc(c34)C[C@H]2N(C)C1	-6.4	25.9	6.4	i	-14.4*	-1.73
Fc1ccc(C[n+]2c(-c3ccccc3)cc(-c3ccccc3)cc2-c2ccccc2)cc1	.	.	.	i	.	-9.27*
Cc1cc(N(CCCl)CCCl)ccc1C=NNC(=O)c1cccnc1	-88.8	.	88.8*	.	i	.
CCN(CC)S(=O)(=O)c1ccc(NN=C(C#N)C#N)cc1	-70.9	-9.8	?	100*	i	0.02
C#CC1(O)C=CC2C3CCC4=CC(=O)CCC4C3CCC21CC (configuration not stated)	-0.8	-12.1	0.8	i	i	0.04
NC(=O)c1cc([N+](=O)[O-])cc([N+](=O)[O-])c1	1.2	.	-1.2	.	i	.
COc1ccc(OCC#CCN2CCCCCC2)cc1	15.3	1.1	-15.3	i	i	0.55
Cc1ccc(-c2cc(-c3ccccc3)cc(-c3ccccc3)[n+]2-c2ccccc2C(=O)O)cc1	8.0	.	-8.0	i	i	-1.97
CCC1(O)CCC2C3CCC4=CC(=O)CCC4C3CCC21CC (configuration not stated)	2.0	.	-2.0	.	-4.79*	.
CC(NCc1ccccc1Cl)C(O)c1ccccc1 (configuration not stated)	19.0	4.2	-19.0	i	i	-5.65*
O=C1NC(=O)N(c2cccc(Cl)c2)C(=O)/C1=C\c1ccc(Sc2nc3ccccc3[nH]2)o1	-0.6	-24.3	0.6	i	i	-4.75*
CCOC(=O)c1c(C)n(Cc2ccccc2)c2ccc(OCC(O)Cn3nc(C)cc3C)cc12 (configuration not stated)	-29.4	-28.7	29.4	100*	i	.
O=S(=O)(c1ccc(F)cc1)N1CCCC1c1cccnc1 (configuration not stated)	14.7	-7.5	-14.7	i	i	-1.51
O=C(NN=Cc1ccc(N(CCCl)CCCl)cc1)c1cc(=O)[nH]c(=O)[nH]1	22.3	.	-22.3	.	i	.
Cc1ccc(C(C)C)c(OCC#CCN2CCCC2)c1	-11.2	10.5	11.2	i	i	-4.21*
Cc1nc2cc([N+](=O)[O-])ccc2c(=O)n1-c1ccc(Br)cc1	24.7	1.8	-24.7	i	-13.4*	-0.12
O=P1(c2ccccc2)Nc2ccccc2N1c1ccccc1 (configuration not stated)	-8.4	.	8.4	.	i	.
CCN(CC)C(=O)c1ccc(NC(=O)c2ccc3c(c2)NC(=O)CS3)cc1	-71.9	.	71.9*	.	i	.
CN(C)CC#CCn1c2ccccc2c2ccccc21	.	12.2	.	i	i	-5.59*
O=C(O)COc1ccc(Cl)cc1Cl	15.7	.	-15.7	i	i	-0.38
CCCCCCCSc1cc(OC)c(CCNC)cc1OC	-8.3	20.7	8.3	i	i	-9.82*
COC(=O)C1C(O)C(C)C(O)C(C)/C=C\C=C(/C)C(=O)Nc2c(C)c(OC(C)=O)c3c(c2O)C(=O)C(C)=C2OCOC(=C23)/C(C)=C/C(C)(O)C(O)C(C)C1O (configuration not stated)	17.7	-28.2	-17.7	i	i	-0.08
Cc1ccccc1NC(=NCCCN1CC1)Nc1ccccc1C	24.2	.	-24.2	.	i	.
SMILES	SR-BI uptake up	DNA FID counter	SR-BI HDL uptake	TMEM16A inh	ANO1 activ	Kir21 block
C[N+]1(C)[C@@H]2CC(OC(=O)[C@H](CO)c3ccccc3)C[C@H]1[C@@H]1O[C@@H]12 (some centres not stated)	-3.5	2.6	3.5	i	i	0.68
CC(C)(C)c1cc([N+](=O)[O-])cc(C(C)(C)C)c1O	.	-1.9	.	100*	.	-1.31
Oc1ccc(-[n+]2c(-c3ccccc3)cc(-c3ccccc3)cc2-c2ccccc2)cc1	-7.2	.	7.2	i	i	-10.2*
CCOc1c(Cl)cc(CNCCc2c[nH]c3ccccc23)cc1OC	.	18.9	.	i	i	-1.67
C[n+]1ccc(-c2cc[n+](C)cc2)cc1	2.6	.	-2.6	i	i	.
N#CC(C#N)=NNc1ccc(-n2ccc(C(F)(F)F)n2)cc1	-23.4	-15.3	23.4	100*	-4.62*	-6.02*
CCC1(CCO)C(=O)NC(=S)NC1=O	4.8	.	-4.8	.	i	.
CCCCCSc1cc(OC)c(CCNC)cc1OC	2.1	19.3	-2.1	i	i	-8.94*
Cc1ccc2[nH]c(C)c(CCNCc3ccco3)c2c1	25.8	2.5	-25.8	i	i	-1.99
Cc1cc(OC(=O)N(C)C)n(-c2ccccc2)n1	-4.9	-2.8	4.9	i	i	-1.76
Cc1sc2ncnc(N3CCC(C(=O)Nc4ccc(C#N)c(Cl)c4)CC3)c2c1C	-12.5	.	12.6	i	i	-0.06
Cn1c(O)c(/C=C2\C=Nc3ccccc32)c(=O)n(C)c1=O	11.6	6.6	-11.6	i	-4.75*	-1.27
CN(C)c1ccc(/C=C/C=C/c2sc3ccccc3[n+]2C)cc1	-15.4	8.5	15.4	i	i	0.58
CC1CN=C(Nc2ccc(F)c(Cl)c2)S1 (configuration not stated)	5.6	4.5	-5.6	i	i	1.23
Cc1nc2ccccc2c(=O)n1-c1ccc([N+](=O)[O-])cc1	-16.8	1.6	16.8	i	i	-0.88
CC1=CC2OC3CC4OC(=O)C=CC=CC(=O)OCCC(C)C(O)C(=O)OCC2(CC1O)C4(C)C31CO1 (configuration not stated)	22.9	.	-22.9	.	i	.
CSc1ccc(C(=O)C2CCCN(Cc3cnc(SC)nc3)C2)cc1 (configuration not stated)	-2.6	0.0	2.6	25*	i	0.53
CCCC[N+]1(C)[C@@H]2CC(OC(=O)[C@H](CO)c3ccccc3)C[C@H]1[C@@H]1O[C@@H]12 (some centres not stated)	8.5	-1.3	2.5	i	-10*	0.69
CCC1(Cc2ccccc2)C(=O)NC(=S)N(C)C1=O (configuration not stated)	2.8	.	-2.8	.	i	.
Cc1cc(C)n(-c2ccc(NN=C(C#N)C#N)cc2)n1	-33.7	-8.2	33.7	i	i	-1.2
Clc1ccc(C[n+]2c(-c3ccccc3)cc(-c3ccccc3)cc2-c2ccccc2)cc1	8.0	.	-8.0	25*	i	-12.7*
CC(=O)[C@@]1(O)CCC2C3CC=C4C[C@@H](O)CC[C@]4(C)C3CC[C@@]21C (some centres not stated)	11.2	.	-11.2	.	i	.
